Screening data from PubChem.
Sampled rows, rich in hits. Any-hit rate of the full collection: about 1.8%.
CHRM5 antagonist – CHRM5 antagonism in calcium assay; P08912; CHO-hM5 cells, Fluo-8 calcium fluorescence, ACh EC80; inhibition, % at 3 µM; 0.59% of 360,000 active;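 active means inhibition above a per-plate cutoff, the mean of that plate's test compounds plus 3 SD, cut at about 27% in these data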
M5 ag – CHRM5 agonism in calcium assay. CHO-K1 hM5 cells, Fluo-8 calcium fluorescence; 0% DMSO wells, 100% maximal acetylcholine response. activation, % at 3 µM. 0.19% of 360,000 active;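 active means activation above the run's mean over test compounds plus 3 SD, cut at about 23% in these data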;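 further: signal is peak over basal fluorescence ratio across the kinetic read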
CHRM5 PAM – positive allosteric modulators of human muscarinic M5 receptor. P08912. AID 624038. CHO-K1 hM5, Fluo-8 calcium, ACh EC20 PAM; 0% = ACh EC20, 100% = ACh EC100. activation, % at 3 µM. 0.3% of 360,000 active;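 active means activation above the run cutoff, the mean activation of all test compounds plus 3 SD, cut at about 18% in these data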
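system = human M5 receptor in CHO-K1 cells | compound = one concentration, 3 µM final (nominal) | schedule = Post-acetylcholine fluorescence recording 140 s | signal = Fluo-8 calcium dye fluorescence, kinetic read | benchmarks = low control EC20 acetylcholine (0%), high control EC100 acetylcholine (100%) | repeats = singlicate, one well per test compound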
M4 antag – blocks acetylcholine activation of human M4 receptor | inhibition, % at 3 µM | 0.73% of 360,000 active | P08173 | AID 624125 | CHO-hM4 cells, ACh EC80, Fluo-8 calcium fluorescence;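 active means inhibition above its plate's cutoff, the mean inhibition of sample wells plus 3 SD, cut at about 27% in these data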
CHRM4 PAM – CHRM4 positive allosteric modulation | P08173 | CHO-K1 hM4/Gqi5, Fluo-8 calcium fluorescence, ACh EC20; 0% = ACh EC20, 100% = maximal ACh | activation, % at 3 µM | 0.4% of 360,000 active;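 active means activation above its plate's cutoff, the mean activation of sample wells plus 3 SD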
CHRM4 agonist – CHRM4 agonism in calcium assay | CHO-K1 hM4/Gqi5, Fluo-8 calcium fluorescence; vehicle 0%, full acetylcholine response 100% | 0.14% of 360,000 active | activation, % at 3 µM | P08173 | AID 624127;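 active means activation above the run mean over all test wells plus 3 SD, cut at about 32% in these data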;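 further: peak over basal fluorescence ratio per well then scaled between controls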
Of the large screens only hits and unclear results are named; the others gave an inactive call; ! = not confirmed by another sample.

COc1cccc(NC(=O)CSC2=C(C#N)C(c3ccco3)C3=C(CCCC3=O)N2)c1 (stereo unspecified)	none
Cc1cc(C)c(OCCCCN2CCNCC2)c(C)c1	M4 antag 30
N#CC1=C(SCC(=O)NC2CC2)NC(=O)C(C#N)C12CCCCC2 (stereo unspecified)	none
CCOC(=O)c1cnc2c(Cl)cccc2c1NCCN(C)C	CHRM5 PAM 45.1
O=C1NC[C@@H](CCCCN2C[C@H](Cc3ccc(O)cc3)N(CC3CCCCC3)C(=O)C2=O)N(CCC2CCCCC2)C1=O	M5 ag 37, CHRM4 agonist 71
CC(=O)NC(Cc1ccccc1F)C(=O)NC1CCN(C(=O)NCc2ccccc2)CC1 (stereo unspecified)	none
O=C1c2ccccc2C(=O)N1CCC1=CCCCC1	CHRM5 PAM 19
CCN(CC)CCNC(=O)c1ccc(NC(=O)c2cccc(S(=O)(=O)N3CCc4ccccc43)c2)cc1	CHRM5 antagonist 83.3, M4 antag 61.3
CC(C)CC1NC(=O)c2cc3ccccc3cc2-n2c1nc1ccc(Cl)cc1c2=O (stereo unspecified)	none
CN(C)CC/C=C1/c2ccccc2Sc2ccc(Cl)cc21	CHRM5 antagonist 99, M4 antag 99
COc1cc(/C=C/C(=O)O)cc(S(=O)(=O)NCc2ccco2)c1OC	none
O=C(COC(=O)c1ccc(Br)o1)Nc1ccc2c(c1)OCCO2	CHRM4 PAM 26
CSc1ccc(CN2CCC(Oc3ccc(C(=O)N4CCCC4)cc3)CC2)cc1	M4 antag 29
COc1ccc(NC(=S)NCCN2CCOCC2)c(OC)c1	CHRM4 PAM 16
O=C(O)CCC(=O)NNC(=O)COc1cccc(Cl)c1	CHRM5 PAM 21.0
COc1ccccc1NS(=O)(=O)c1cccc(NC(=O)Nc2ccccc2)c1	CHRM5 antagonist 59, M4 antag 61, CHRM4 agonist 35
O=C(c1cccc(Br)c1)N1CCN(c2cnn(-c3ccccc3)c(=O)c2Cl)CC1	CHRM4 PAM 35
O=C(Nc1ccc(Cl)cc1)Nc1nc(-c2ccccc2O)cs1	CHRM5 antagonist 36, M4 antag 29
Cc1ccc(S(=O)(=O)NCCSc2nnnn2-c2ccc(C(N)=O)cc2)cc1	none
CCOC(=O)C1CCN(CC(C)(C)NS(=O)(=O)c2ccccc2)CC1	none
O=C(Nc1cccc(Br)c1)Oc1cccc2cccnc12	CHRM5 antagonist 34
C=Cc1ccc(Cn2c(C)c(C(=O)NCc3ccc(C#N)cc3)sc2=O)cc1	none
Cc1ccc(S(=O)(=O)Oc2cccc([N+](=O)[O-])c2)cc1	none
O=C(NNc1ccccc1)Nc1cc(Cl)ccc1Cl	CHRM5 PAM 19
Cc1cc(C(=O)CN2C(=O)NC(C)(c3ccc(F)c(F)c3)C2=O)c(C)n1C1CC1 (stereo unspecified)	none
O=C(CN1C(=O)CCOc2ccccc21)Nc1ccc(Cl)c(S(=O)(=O)N2CCOCC2)c1	none
Oc1ccc(Cl)cc1C1=NNC(c2cc(Br)cc3c2OCOC3)C1 (stereo unspecified)	CHRM5 PAM 21
COc1ccc(C(=O)NCC(=O)OCCOc2ccc(Cl)cc2)cc1OC	none
CC(=O)c1cccc(Nc2ccc(C#N)cc2)c1	none
CCN1CCN(Cc2ccc(C(=O)Nc3ccc(C)c(NCc4cnc(NC(=O)OC)cn4)c3)cc2C(F)(F)F)CC1	M4 antag 33!
CCOc1ccccc1/C=C/C(=O)NCC(=O)N1CCC(N(C)C2CCCCC2C)CC1 (stereo unspecified)	none
Cc1cccc2sc(NC(=O)C3CCN(S(=O)(=O)c4cc([N+](=O)[O-])ccc4Cl)CC3)nc12	M4 antag 29
COc1ccc2[nH]cc(/C=N/NS(=O)(=O)c3ccc(C)cc3)c2c1	M4 antag 28
CC(C)(C)N(Cc1ccccc1)C(=O)c1ccc(Cl)cc1[N+](=O)[O-]	M4 antag 27
CCOC(=O)/C=C/C(=O)Nc1ccc(Oc2ccccc2)cc1	CHRM5 antagonist 36
CCC1CCCCN1CCCNC(=O)CNC(=O)c1nn(-c2ccc(OC)c(Cl)c2)c(=O)c2ccccc12 (stereo unspecified)	M4 antag 37
